Data on 22 molecules can be found in ChEMBL document CHEMBL3875167, “Design and synthesis of chiral 2H-chromene-N-imidazolo-amino acid conjugates as aldose reductase inhibitors” (Eur J Med Chem, 2016).

Calls of active or inactive are those of the source. The calls are words filed in the database; no cut-off is given here.

Experiment [1] is filed under the species Rattus norvegicus. In words: Selectivity index, ratio of IC50 for rat kidney ALR1 to IC50 for rat lenses ALR2.
The target in experiment [2] is Aldo-keto reductase family 1 member A1 (Rattus norvegicus, UniProt P51635). In words: Inhibition of rat kidney ALR1 using sodium D-glucuronate as substrate preincubated for 10 mins followed by substrate addition measured for 4 mins. In short, it runs like this: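 ALR1 assay run at 37 °C in 1 mL containing 0.12 mM NADPH, 0.1 M sodium phosphate pH 7.2 and enzyme extract. The mixture was preincubated 10 min, then 20 mM sodium D-glucuronate was added and the reaction monitored for 4 min. The nonenzymatic NADPH oxidation rate without substrate was subtracted. Triplicates at ≥3 concentrations in the 20–80% inhibition range were used to build dose-response curves for IC50.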
Aldo-keto reductase family 1 member A1, sequence (P51635 whole entry, looked up): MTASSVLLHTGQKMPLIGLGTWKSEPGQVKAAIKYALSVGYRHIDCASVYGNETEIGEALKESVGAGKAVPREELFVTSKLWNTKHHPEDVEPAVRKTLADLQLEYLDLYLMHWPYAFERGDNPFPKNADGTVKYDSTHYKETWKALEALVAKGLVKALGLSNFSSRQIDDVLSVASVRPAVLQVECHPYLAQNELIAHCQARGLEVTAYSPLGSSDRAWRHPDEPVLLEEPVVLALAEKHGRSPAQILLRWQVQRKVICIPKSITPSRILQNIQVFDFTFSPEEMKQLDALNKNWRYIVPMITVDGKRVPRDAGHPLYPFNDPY

The target of experiment [3] is Aldo-keto reductase family 1 member B1 (Rattus norvegicus, UniProt P07943). Description: Inhibition of rat lenses ALR2 using DL-glyceraldehyde as substrate preincubated for 10 mins followed by substrate addition measured for 4 mins. Summed up: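 ALR2 assay run at 30 °C in 1 mL containing 0.10 mM NADPH, 0.1 M sodium phosphate pH 6.2 and enzyme extract. The mixture was preincubated 10 min, then 10 mM DL-glyceraldehyde was added and NADPH oxidation followed for 4 min. Compounds were in DMSO diluted with water. Substrate-free blank rates were subtracted.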

Experiment [4] is described as follows: Antidiabetic activity in STZ-induced diabetic Sprague-Dawley rat model assessed as blood glucose level at 50 uM/kg, po administered for 8 weeks measured every week during compound dosing (reference value: 261.53 +/- 53 mg/dl). In kind it is functional, organism-based. Summed up:
(§1)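 Diabetes was induced in rats by a single i.p. injection of streptozotocin, 35 mg/kg in 0.1 M citrate buffer pH 4.5. Animals with fasting blood glucose >150 mg/dl at 72 h were included. Treatment was given p.o. daily for 8 weeks as a suspension in 2% Tween 80 in saline. Diabetic controls received vehicle only. Lenses were dissected at sacrifice after 8 weeks.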

The subject of experiment [5] is Rattus norvegicus. Description: Antidiabetic activity in po dosed STZ-induced diabetic Sprague-Dawley rat model assessed as decrease in aldose reductase activity administered for 8 weeks. In kind it is functional, organism-based. In short, it runs like this:
as §1

The nature of experiment [6]: Antidiabetic activity in STZ-induced diabetic Sprague-Dawley rat model assessed as aldose reductase activity at 50 uM//kg, po administered for 8 weeks (reference value: 44.66 +/- 2.7 U). In kind it is functional, organism-based. In short, it runs like this:
as §1

A short description of experiment [7]: Antidiabetic activity in STZ-induced diabetic Sprague-Dawley rat model assessed as effect on body weight at 50 uM/kg, po administered for 8 weeks (reference value: 186 +/- 6.91 g). In kind it is functional, organism-based. Summed up: as §1
Experiment [8] can be described thus: Antidiabetic activity in STZ-induced diabetic Sprague-Dawley rat model assessed as aldose reductase activity at 5 uM//kg, po administered for 8 weeks (reference value: 44.66 +/- 2.7 U). In kind it is functional, organism-based. Summed up: as §1
The nature of experiment [9]: Antidiabetic activity in STZ-induced diabetic Sprague-Dawley rat model assessed as decrease in fructose level in lenses at 5 to 50 uM/kg, po administered for 8 weeks. In kind it is functional, organism-based. Summed up: as §1
Experiment [10] is described as follows: Antidiabetic activity in STZ-induced diabetic Sprague-Dawley rat model assessed as delay in progression of cataract at 5 to 50 uM/kg, po administered for 8 weeks measured every week during compound dosing by slit-lamp microscopy. In kind it is functional, organism-based. Summed up:
as §1

The nature of experiment [11]: Antidiabetic activity in STZ-induced diabetic Sprague-Dawley rat model assessed as blood glucose level at 5 uM/kg, po administered for 8 weeks measured every week during compound dosing (reference value: 261.53 +/- 53 mg/dl). In kind it is functional, organism-based. Summed up: as §1
The nature of experiment [12]: Antidiabetic activity in STZ-induced diabetic Sprague-Dawley rat model assessed as decrease in sorbitol level in lenses at 5 to 50 uM/kg, po administered for 8 weeks. In kind it is functional, organism-based. Summed up: as §1
The nature of experiment [13]: Antidiabetic activity in STZ-induced diabetic Sprague-Dawley rat model assessed as effect on body weight at 5 uM/kg, po administered for 8 weeks (reference value: 186 +/- 6.91 g). In kind it is functional, organism-based. Summed up: as §1

In general, IC50 refers to the concentration at which inhibition is half-maximal. Read a low IC50 as inhibition by little substance. Consider `COc1cccc2c1OCC(C(=O)NCc1ncc(-c3ccc(Cl)cc3)[nH]1)=C2`, for which, in the experiment listed under Rattus norvegicus [1], the Ratio IC50 was found to be 22.2. Also, the IC50 is 1440 nM in [2] and 65 nM in experiment [3].

As to `CC(C)[C@H](NC(=O)C1=Cc2ccccc2OC1)c1ncc(-c2ccccc2)[nH]1`, the Ratio IC50 in the experiment listed under Rattus norvegicus [1] is 2.19. Further, the IC50 stood at 9410 nM in experiment [2] and 4290 nM in experiment [3].

As to `COc1cccc2c1OCC(C(=O)N1CCC[C@H]1c1ncc(-c3ccc(Cl)cc3)[nH]1)=C2`, the Activity was 130 mg/dL in [4]; “Dose-dependent effect” in the experiment with Rattus norvegicus [5]; 39.5 U in [6]; 320 g in experiment [7]; 41.3 U in experiment [8]; 139 mg/dL in [11]. For the same molecule, in experiment [13], the Activity was 309 g. Also, the Ratio IC50 in the experiment listed under Rattus norvegicus [1] is 110. Further, the concentration for half-maximal inhibition (IC50) in experiment [2] was determined as 3420 nM; in experiment [3] it was 31 nM. The outcome in [9], in [10] and in experiment [12] was Active.

`COc1cccc2c1OCC(C(=O)NCc1ncc(-c3ccc(Br)cc3)[nH]1)=C2`: in the experiment filed under Rattus norvegicus [1], the Ratio IC50 is 17.1. Moreover, the half-maximal inhibitory concentration (IC50) came out at 1560 nM in [2] and 91 nM in experiment [3].

As to `O=C(NCc1ncc(-c2ccc(Br)cc2)[nH]1)C1=Cc2ccccc2OC1`, the Ratio IC50 in the experiment filed under Rattus norvegicus [1] is 4.61. Moreover, the 50% inhibitory concentration (IC50) in experiment [2] turned out to be 3380 nM; in experiment [3], 732 nM.

Consider `NC(=O)[C@@H]1C[C@]2(NC(=O)NC2=O)c2cc(F)ccc2O1`, for which the Activity in [6] worked out at 36.3 U.

For the molecule `COc1cccc2c1OCC(C(=O)NCc1ncc(-c3ccc(F)cc3)[nH]1)=C2`, the Ratio IC50 in the experiment filed under Rattus norvegicus [1] came out at 22.8. Further, the IC50 came out at 1620 nM in experiment [2] and 71 nM in experiment [3].

Take `CC(C)[C@H](NC(=O)C1=Cc2ccccc2OC1)c1ncc(-c2ccc(Br)cc2)[nH]1`: in the experiment filed under Rattus norvegicus [1], the Ratio IC50 is 10.3. Also, the IC50 amounted to 2280 nM in [2] and 220 nM in experiment [3].

For `O=C(NCc1ncc(-c2ccc(F)cc2)[nH]1)C1=Cc2ccccc2OC1`, in the experiment listed under Rattus norvegicus [1], the Ratio IC50 is 4.38. Further, the IC50 in [2] amounted to 1840 nM; in experiment [3], 420 nM.

On to `O=C1NC(=O)[C@@]2(CCOc3ccc(F)cc32)N1`, for which the Activity in [6] turned out to be 39 U.

For `O=C(C1=Cc2ccccc2OC1)N1CCC[C@H]1c1ncc(-c2cccnc2)[nH]1`, the Ratio IC50 in the experiment filed under Rattus norvegicus [1] stood at 10.9. For the same molecule, the half-inhibitory concentration (IC50) is 2430 nM in experiment [2] and 222 nM in [3].

`COc1ccc(-c2cnc(CNC(=O)C3=Cc4cccc(OC)c4OC3)[nH]2)cc1`: the Ratio IC50 in the experiment listed under Rattus norvegicus [1] stood at 1.45. The figures for the 50% inhibitory concentration (IC50) in [2] and in experiment [3] were 1310 nM and 899 nM, respectively.

Take `O=C(C1=Cc2ccccc2OC1)N1CCC[C@H]1c1ncc(-c2ccccc2)[nH]1`: the Ratio IC50 in the experiment listed under Rattus norvegicus [1] is 1.55. For the same molecule, the values for the half-inhibitory concentration (IC50) in experiment [2] and in [3] were 5720 nM and 3670 nM, respectively.

On to `COc1cccc2c1OCC(C(=O)N1CCC[C@H]1c1ncc(-c3cccnc3)[nH]1)=C2`, for which the Ratio IC50 in the experiment filed under Rattus norvegicus [1] turned out to be 9.71. The IC50 in [2] came to 1420 nM; in [3], 146 nM.

In the case of `COc1ccc(-c2cnc(CNC(=O)C3=Cc4ccccc4OC3)[nH]2)cc1`, in the experiment listed under Rattus norvegicus [1], the Ratio IC50 was 9.22. For the same molecule, the half-inhibitory concentration (IC50) is 2540 nM in experiment [2] and 275 nM in experiment [3].

Consider `O=C(NCc1ncc(-c2ccccc2)[nH]1)C1=Cc2ccccc2OC1`, for which the Ratio IC50 in the experiment filed under Rattus norvegicus [1] was 2.48. For the same molecule, the values for the half-inhibitory concentration (IC50) in experiment [2] and in experiment [3] were 5190 nM and 2120 nM, respectively.

For `COc1cccc2c1OCC(C(=O)NCc1ncc(-c3ccccc3)[nH]1)=C2`, the Ratio IC50 in the experiment listed under Rattus norvegicus [1] came to 1.66. The concentration for half-maximal inhibition (IC50) is 1210 nM in [2] and 731 nM in experiment [3].

Take `COc1cccc2c1OCC(C(=O)N1CCC[C@H]1c1ncc(-c3ccccc3)[nH]1)=C2`: in the experiment listed under Rattus norvegicus [1], the Ratio IC50 came to 0.596. For the same molecule, the IC50 was determined as 1830 nM in experiment [2] and 3070 nM in experiment [3].

For the molecule `O=C(C1=Cc2ccccc2OC1)N1CCC[C@H]1c1ncc(-c2ccc(Cl)cc2)[nH]1`, the Ratio IC50 in the experiment listed under Rattus norvegicus [1] was 11.5. Further, the IC50 in [2] turned out to be 3880 nM; in experiment [3] it was 337 nM.

Regarding `COc1cccc2c1OCC(C(=O)N[C@H](c1ncc(-c3ccc(Br)cc3)[nH]1)C(C)C)=C2`, in the experiment listed under Rattus norvegicus [1], the Ratio IC50 turned out to be 4.42. Besides, the IC50 in experiment [2] turned out to be 3410 nM; in experiment [3], 771 nM.

`O=C(NCc1ncc(-c2ccc(Cl)cc2)[nH]1)C1=Cc2ccccc2OC1`: the Ratio IC50 in the experiment listed under Rattus norvegicus [1] was determined as 21.2. Moreover, the concentration for half-maximal inhibition (IC50) in [2] was determined as 2420 nM; in [3], 114 nM.

On to `COc1cccc2c1OCC(C(=O)N[C@H](c1ncc(-c3ccccc3)[nH]1)C(C)C)=C2`, for which, in the experiment listed under Rattus norvegicus [1], the Ratio IC50 amounted to 4.87. For the same molecule, the values for the half-maximal inhibitory concentration (IC50) in [2] and in experiment [3] were 4870 nM and 1000 nM, respectively.
